Data on 3 compounds can be found in article PMC7894042 (ACS chemical neuroscience, 2020).

The target of series [1] is T1, Kv2.1 channels (Rattus norvegicus, UniProt P15387).
T1 sequence (P15387 1-857): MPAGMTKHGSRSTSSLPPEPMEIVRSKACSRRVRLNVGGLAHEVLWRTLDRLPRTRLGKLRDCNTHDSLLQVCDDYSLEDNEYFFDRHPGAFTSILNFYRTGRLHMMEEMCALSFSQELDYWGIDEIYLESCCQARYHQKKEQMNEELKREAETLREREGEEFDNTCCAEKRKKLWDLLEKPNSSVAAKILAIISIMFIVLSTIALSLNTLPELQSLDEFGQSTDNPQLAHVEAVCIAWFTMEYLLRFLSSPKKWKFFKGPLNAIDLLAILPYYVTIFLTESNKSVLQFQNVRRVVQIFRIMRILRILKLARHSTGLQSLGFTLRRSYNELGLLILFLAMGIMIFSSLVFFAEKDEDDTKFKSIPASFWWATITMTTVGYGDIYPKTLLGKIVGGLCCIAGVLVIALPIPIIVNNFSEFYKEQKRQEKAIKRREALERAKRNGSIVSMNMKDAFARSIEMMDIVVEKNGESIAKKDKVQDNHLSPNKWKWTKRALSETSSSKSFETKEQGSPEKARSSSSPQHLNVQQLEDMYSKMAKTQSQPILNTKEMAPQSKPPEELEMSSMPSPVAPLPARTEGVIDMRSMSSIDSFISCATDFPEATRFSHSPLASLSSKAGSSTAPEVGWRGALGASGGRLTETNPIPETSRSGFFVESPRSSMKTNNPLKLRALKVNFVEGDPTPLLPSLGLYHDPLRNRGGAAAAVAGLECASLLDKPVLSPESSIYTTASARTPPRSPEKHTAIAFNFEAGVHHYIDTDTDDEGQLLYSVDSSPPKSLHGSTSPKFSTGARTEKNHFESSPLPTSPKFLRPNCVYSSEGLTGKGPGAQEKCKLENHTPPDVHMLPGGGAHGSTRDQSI
Conditions: values for GxTX are from ref [23], cited from earlier work.

Series [2] relates to Kv2.1 closed state VSD. The settings on record: ref [22], cited from earlier work; for effect on channel opening / gating charge: Kv2.1.
The nature of series [3]: Fluorophore characterization: emission spectra in solvents. The format is physicochemical. The settings on record: fluorometer. An outline of the steps: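 JP-N3 emission spectra were recorded in toluene, acetone, MeOH and H2O. Each spectrum was fitted with a single six-component split pseudo-Voigt curve to give a reference line shape.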
Series [4] relates to mice. Conditions: injected into mice; no reference or experiment given; cited from earlier work.

Read-outs that look alike come from different tables or passages of the source.

The Kd is the constant that tells how readily two partners part at equilibrium. As for Met35Nle guangxitoxin-1E [GxTX], in series [1] (0 mV), the Kd was 1520 ± 810 nM, the koff is given as 38 ± 9 × 10^−3 s^−1 and the kon is 2.5 ± 1.2 × 10^−5 s^−1 nM^−1. In series [1] (−100 mV), the Kd is 2.55 ± 1.01 nM, the koff is reported as 0.84 ± 0.18 × 10^−3 s^−1 and the kon is on record as 3.30 ± 1.10 × 10^−4 s^−1 nM^−1. Further, in series [2], the “effect on channel opening / gating charge” value is “inhibiting early, fast gating charge transitions”.

On to `[N-]=[N+]=NCc1cc(=O)cc2oc3c4c5c(cc3nc1-2)CCCN5CCC4` [JP-N3, 10-(azidomethyl)-julolidino-phenoxazinone], for which the “emission peak in MeOH” value in series [3] (200 nM JP-N3, anhydrous MeOH) turned out to be 640 nm. Further, in series [3] (200 nM JP-N3, anhydrous hydrocarbon solvent), the “emission peak in hydrocarbon” value is given as 609 nm.

As for “guangxitoxin-1E (EGECGGFWWKCGSGKPACCPKYVCSPKWGLCNFPMP; UniProt P84835 1-36, looked up) [GxTX-1E]”, in series [2], the “effect on channel opening / gating charge” value was “shifting channel opening to more depolarized potentials” and the “affinity for Kv2.1 closed state VSD relative to its open state” value was 5400 fold. Further, the toxicity entry in series [4] was “no toxicity up to 10 mg/kg”.
